The target in assay [1] is T1, DNA topoisomerase 1 (Homo sapiens) (UniProt P11387).
T1 sequence (whole entry): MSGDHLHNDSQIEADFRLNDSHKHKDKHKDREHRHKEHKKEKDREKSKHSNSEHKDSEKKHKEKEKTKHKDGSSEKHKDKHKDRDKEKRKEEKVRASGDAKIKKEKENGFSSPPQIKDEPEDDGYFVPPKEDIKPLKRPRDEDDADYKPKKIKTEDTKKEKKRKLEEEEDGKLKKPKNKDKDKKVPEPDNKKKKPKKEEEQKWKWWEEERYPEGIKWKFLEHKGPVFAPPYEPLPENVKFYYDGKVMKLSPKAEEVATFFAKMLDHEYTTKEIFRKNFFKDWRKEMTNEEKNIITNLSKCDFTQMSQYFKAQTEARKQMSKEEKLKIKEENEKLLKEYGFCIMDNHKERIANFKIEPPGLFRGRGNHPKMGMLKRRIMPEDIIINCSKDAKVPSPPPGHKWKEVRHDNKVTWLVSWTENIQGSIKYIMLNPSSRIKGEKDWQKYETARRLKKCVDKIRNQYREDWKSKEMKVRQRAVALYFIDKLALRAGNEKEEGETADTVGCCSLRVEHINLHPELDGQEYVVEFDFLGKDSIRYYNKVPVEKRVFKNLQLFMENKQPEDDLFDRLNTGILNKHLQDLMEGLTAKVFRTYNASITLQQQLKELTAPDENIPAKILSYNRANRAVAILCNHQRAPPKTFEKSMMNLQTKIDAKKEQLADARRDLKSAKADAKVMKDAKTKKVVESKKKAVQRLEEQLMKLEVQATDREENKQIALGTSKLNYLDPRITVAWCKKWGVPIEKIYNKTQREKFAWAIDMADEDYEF
Put plainly: Inhibition of human DNA topoisomerase 1 at 200 uM relative to control.

In assay [2] the test system is Escherichia coli. Put plainly: Inhibition of Escherichia coli DNA topoisomerase 4 at 200 uM relative to control.
Assay [3] has as its system Escherichia coli. Put plainly: Inhibition of Escherichia coli DNA gyrase catalytic activity at 200 uM relative to control. An outline of the steps: (§1)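 E. coli gyrase was incubated with relaxed DNA, either without compound or with compound at 200 μM; titrations also used 20, 50 and 100 μM. Gel lanes included a no-enzyme control and an enzyme-without-compound control, and supercoiling was scored from the lane pattern. In the summary table, + denotes greater than 95% inhibition.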

For assay [4], the target named is DNA topoisomerase 2-alpha (Homo sapiens) (UniProt P11388). Put plainly: Inhibition of human DNA topoisomerase 2 at 200 uM relative to control.
Sequence of DNA topoisomerase 2-alpha (Homo sapiens) (P11388 whole entry): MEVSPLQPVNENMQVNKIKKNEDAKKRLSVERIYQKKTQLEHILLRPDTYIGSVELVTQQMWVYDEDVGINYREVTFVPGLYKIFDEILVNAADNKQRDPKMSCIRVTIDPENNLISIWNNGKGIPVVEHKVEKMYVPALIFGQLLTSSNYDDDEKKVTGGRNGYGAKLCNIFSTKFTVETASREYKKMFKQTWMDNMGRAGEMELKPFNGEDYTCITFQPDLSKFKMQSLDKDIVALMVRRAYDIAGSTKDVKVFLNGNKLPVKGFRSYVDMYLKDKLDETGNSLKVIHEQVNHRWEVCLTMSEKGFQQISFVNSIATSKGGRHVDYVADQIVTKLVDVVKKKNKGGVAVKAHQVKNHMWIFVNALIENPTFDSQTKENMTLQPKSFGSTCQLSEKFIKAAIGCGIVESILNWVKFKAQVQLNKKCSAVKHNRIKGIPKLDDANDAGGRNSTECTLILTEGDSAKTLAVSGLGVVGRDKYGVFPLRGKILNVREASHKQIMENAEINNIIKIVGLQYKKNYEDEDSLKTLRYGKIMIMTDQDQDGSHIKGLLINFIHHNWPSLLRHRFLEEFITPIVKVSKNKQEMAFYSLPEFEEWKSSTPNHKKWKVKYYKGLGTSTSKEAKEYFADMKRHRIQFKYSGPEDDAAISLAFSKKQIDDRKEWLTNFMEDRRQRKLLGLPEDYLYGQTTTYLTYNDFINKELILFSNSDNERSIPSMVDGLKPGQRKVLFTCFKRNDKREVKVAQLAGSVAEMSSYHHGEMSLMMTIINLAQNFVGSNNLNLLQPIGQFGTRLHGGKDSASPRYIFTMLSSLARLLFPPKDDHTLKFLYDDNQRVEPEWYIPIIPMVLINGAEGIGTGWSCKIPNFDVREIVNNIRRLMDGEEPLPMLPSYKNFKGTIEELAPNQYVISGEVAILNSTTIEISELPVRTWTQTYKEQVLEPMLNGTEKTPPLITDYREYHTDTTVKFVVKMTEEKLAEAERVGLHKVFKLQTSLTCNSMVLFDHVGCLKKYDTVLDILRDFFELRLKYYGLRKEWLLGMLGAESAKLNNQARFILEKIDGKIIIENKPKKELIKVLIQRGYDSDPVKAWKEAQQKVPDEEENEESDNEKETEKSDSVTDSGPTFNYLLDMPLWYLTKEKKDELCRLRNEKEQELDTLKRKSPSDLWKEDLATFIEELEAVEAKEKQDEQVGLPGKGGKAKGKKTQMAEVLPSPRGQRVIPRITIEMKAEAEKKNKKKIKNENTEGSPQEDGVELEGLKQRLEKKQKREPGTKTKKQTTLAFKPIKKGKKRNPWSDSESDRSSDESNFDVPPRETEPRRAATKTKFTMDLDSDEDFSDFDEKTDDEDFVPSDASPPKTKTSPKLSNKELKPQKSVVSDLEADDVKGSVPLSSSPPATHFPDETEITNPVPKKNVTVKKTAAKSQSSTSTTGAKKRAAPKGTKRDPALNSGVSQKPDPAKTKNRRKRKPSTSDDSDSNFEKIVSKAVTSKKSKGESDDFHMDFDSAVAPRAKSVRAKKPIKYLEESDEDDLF
Assay [5] concerns Escherichia coli. Put plainly: Inhibition of Escherichia coli DNA topoisomerase 4-mediated decatenation of kinetoplast DNA at 200 uM after 15 mins by agarose gel electrophoresis.
The subject of assay [6] is Escherichia coli. Kind of assay: Inhibition of Escherichia coli DNA gyrase-mediated supercoiling of relaxed I-DNA after 15 mins by agarose gel electrophoresis. A digest of the protocol:
as §1

Assay [7] has as its system Escherichia coli. Kind of assay: Inhibition of Escherichia coli DNA topoisomerase 4-mediated relaxation of negatively supercoiled pBR322 DNA at 200 uM after 15 mins by agarose gel electrophoresis.
Assay [8] deals with Escherichia coli. Kind of assay: Inhibition of Escherichia coli DNA topoisomerase 4 assessed as blockade of ciprofloxacin-induced pBR322 DNA cleavage at 200 uM after 10 mins by agarose gel electrophoresis. A digest of the protocol: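 E. coli Topo IV was incubated with plasmid DNA and ciprofloxacin with or without compound. Ciprofloxacin traps the enzyme–DNA ternary complex, and nicked and linear DNA products were scored on the gel against the supercoiled substrate.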

The source made the active and inactive calls. No cut-off for these calls is given here.

In the case of `O=C(NC[C@@H]1O[C@H](O[C@H]2[C@@H](O)[C@H](O[C@@H]3[C@@H](O)[C@H](NC(=O)OCc4ccccc4)C[C@H](NC(=O)OCc4ccccc4)[C@H]3O[C@H]3O[C@H](CNC(=O)OCc4ccccc4)[C@@H](O)[C@H](O)[C@H]3NC(=O)OCc3ccccc3)O[C@@H]2CO)[C@H](NC(=O)OCc2ccccc2)[C@@H](O)[C@@H]1O)OCc1ccccc1`, the inhibition result in assay [1], in assay [2], in assay [3] and in assay [4] was “inactive” each time.

For the compound `O=C(NC[C@@H]1O[C@H](O[C@H]2[C@@H](OS(=O)(=O)O)[C@H](O[C@@H]3[C@@H](OS(=O)(=O)O)[C@H](NC(=O)OCc4ccccc4)C[C@H](NC(=O)OCc4ccccc4)[C@H]3O[C@H]3O[C@H](CNC(=O)OCc4ccccc4)[C@@H](OS(=O)(=O)O)[C@H](OS(=O)(=O)O)[C@H]3NC(=O)OCc3ccccc3)O[C@@H]2COS(=O)(=O)O)[C@H](NC(=O)OCc2ccccc2)[C@@H](OS(=O)(=O)O)[C@@H]1OS(=O)(=O)O)OCc1ccccc1`, the inhibition result in assay [5], in assay [7] and in assay [8] was “Active” in each case. Further, the inhibition result in assay [6] was “Dose-dependent effect”.

`CC(=O)NC[C@@H]1O[C@H](O[C@H]2[C@@H](O)[C@H](O[C@@H]3[C@@H](O)[C@H](NC(C)=O)C[C@H](NC(C)=O)[C@H]3O[C@H]3O[C@H](CNC(C)=O)[C@@H](O)[C@H](O)[C@H]3NC(C)=O)O[C@@H]2CO)[C@H](NC(C)=O)[C@@H](O)[C@@H]1O`: the inhibition result in assay [1], in assay [2], in assay [3] and in assay [4] was “inactive” in each case.

For the compound `CN(C(=O)c1ccccc1)[C@@H]1[C@@H](O[C@H]2O[C@H](CO)[C@@H](NC(=O)c3ccccc3)[C@H](O)[C@H]2O)O[C@H]2C[C@@H](NC(=O)c3ccccc3)[C@@H](O[C@H]3[C@H](O)[C@@H](O)[C@H](NC(=O)c4ccccc4)C[C@@H]3NC(=O)c3ccccc3)O[C@@H]2[C@@H]1O`, the inhibition result in assay [8] was “Active”.

On to `O=C(NC[C@H]1O[C@H](O[C@H]2[C@H](O)[C@@H](O[C@H]3O[C@H](CO)[C@@H](O)[C@H](NC(=O)c4ccccc4)[C@H]3O)[C@H](NC(=O)c3ccccc3)C[C@@H]2NC(=O)c2ccccc2)[C@H](O)[C@@H](O)[C@@H]1O)c1ccccc1`, for which the inhibition result in assay [1], in assay [2], in assay [3] and in assay [4] was “inactive” in each case.

Turning to `O=C(NC[C@H]1O[C@H](O[C@H]2[C@H](O)[C@@H](O[C@H]3O[C@H](CO)[C@@H](O)[C@H](NC(=O)OCc4ccccc4)[C@H]3O)[C@H](NC(=O)OCc3ccccc3)C[C@@H]2NC(=O)OCc2ccccc2)[C@H](O)[C@@H](O)[C@@H]1O)OCc1ccccc1`, the inhibition entry in assay [1], in assay [2], in assay [3] and in assay [4] was “inactive” throughout.

Take `O=C(Cc1ccccc1)NC[C@H]1O[C@H](O[C@H]2[C@H](O)[C@@H](O[C@H]3O[C@H](CO)[C@@H](O)[C@H](NC(=O)Cc4ccccc4)[C@H]3O)[C@H](NC(=O)Cc3ccccc3)C[C@@H]2NC(=O)Cc2ccccc2)[C@H](O)[C@@H](O)[C@@H]1O`: the inhibition result in assay [1], in assay [2], in assay [3] and in assay [4] was “inactive” each time.

Turning to `CN(C(=O)OCc1ccccc1)[C@@H]1[C@@H](O[C@H]2O[C@H](CO)[C@@H](NC(=O)OCc3ccccc3)[C@H](O)[C@H]2O)O[C@H]2C[C@@H](NC(=O)OCc3ccccc3)[C@@H](O[C@H]3[C@H](O)[C@@H](O)[C@H](NC(=O)OCc4ccccc4)C[C@@H]3NC(=O)OCc3ccccc3)O[C@@H]2[C@@H]1O`, the inhibition result in assay [1], in assay [2], in assay [3] and in assay [4] was “inactive” each time.

For the compound `O=C(Cc1ccccc1)NC[C@@H]1O[C@H](O[C@H]2[C@@H](O)[C@H](O[C@@H]3[C@@H](O)[C@H](NC(=O)Cc4ccccc4)C[C@H](NC(=O)Cc4ccccc4)[C@H]3O[C@H]3O[C@H](CNC(=O)Cc4ccccc4)[C@@H](O)[C@H](O)[C@H]3NC(=O)Cc3ccccc3)O[C@@H]2CO)[C@H](NC(=O)Cc2ccccc2)[C@@H](O)[C@@H]1O`, the inhibition result in assay [1], in assay [2], in assay [3] and in assay [4] was “inactive” in each case.

Source of the values: ChEMBL document CHEMBL2385070, “Selective inhibition of bacterial and human topoisomerases by N-arylacyl O-sulfonated aminoglycoside derivatives” (ACS Med Chem Lett, 2013).
